Experimental data from ChEMBL document CHEMBL4041534, “Treatment of Sepsis Pathogenesis with High Mobility Group Box Protein 1-Regulating Anti-inflammatory Agents” (J Med Chem, 2017).
Positions count from the first letter of the chain named. In brackets after ≈: the same amount, converted by molar mass. Activity calls are given as the source filed them. No cut-off for these calls is given here.

What was measured:
[1] = biological target: T1, High mobility group protein B1 (Mus musculus) (UniProt P63158); assay: Inhibition of HMGB1 translocation from nucleus to cytosol in LPS-stimulated mouse RAW264.7 cells assessed as inhibition of NO release at 10 uM measured after 24 hrs by Griess assay relative to control
T1 sequence (whole entry): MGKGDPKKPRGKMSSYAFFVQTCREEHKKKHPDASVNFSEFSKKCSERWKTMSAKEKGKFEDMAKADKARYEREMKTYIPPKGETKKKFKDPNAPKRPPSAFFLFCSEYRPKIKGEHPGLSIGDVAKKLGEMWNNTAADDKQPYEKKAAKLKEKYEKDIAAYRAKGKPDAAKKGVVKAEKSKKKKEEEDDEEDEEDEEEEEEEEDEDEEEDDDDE
Method in brief: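 Raw264.7 cells, seeded 1 day earlier, were moved to serum-free DMEM and exposed to 100 ng/mL LPS with 10 μM compound for 24 h. Supernatant NO was measured with Griess reagent (sulfanilamide/N-(1-naphthyl)ethylenediamine/phosphoric acid) at room temperature, absorbance 548 nm. Inhibition was set against LPS+DMSO wells, blank-corrected, with four control wells. At least three independent experiments.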

[2] = Cytotoxicity against mouse RAW264.7 cells assessed as cell viability at 10 uM in presence of LPS measured after 24 hrs by WST assay relative to control; type: cell-based; conditions: read-out: Activity
Method in brief: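 Raw264.7 cells, seeded 1 day earlier, were washed into serum-free DMEM and given 100 ng/mL LPS plus compound (10 μM) for 24 h. After the supernatant was removed, wells were refilled with 10% FBS DMEM and WST reagent was added for 20 min at 37 °C. Absorbance was read at 450 nm, and viability is relative to vehicle. At least three independent experiments.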

[3] = biological target: T1, High mobility group protein B1 (Mus musculus); assay: Inhibition of HMGB1 translocation from nucleus to cytosol in LPS-stimulated mouse RAW264.7 cells assessed as inhibition of TNF-alpha production at 10 uM measured after 4 hrs by ELISA relative to control
Method in brief: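 Raw264.7 cells in serum-free DMEM were treated with 100 ng/mL LPS and 10 μM compound (final). After 4 h, medium was diluted in 1% BSA/PBS and secreted TNF-α was quantified by ELISA against a standard curve of TNF-α protein. Inhibition is relative to control. At least three independent experiments.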

[4] = biological target: T1, High mobility group protein B1 (Mus musculus); assay: Inhibition of HMGB1 nuclear translocation in LPS-stimulated mouse RAW264.7 cells at 20 uM pretreated for 1 hr followed by LPS-induction measured after 2 hrs by Hoechst 33342/TRITC staining based immunofluorescence microscopic method
Method in brief: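 Raw264.7 cells on chambered coverglass were pretreated with 20 μM compound for 1 h, then given 500 ng/mL LPS for 2 h. Cells were fixed in 4% paraformaldehyde, permeabilized with methanol at −20 °C, blocked with 2% BSA, and stained with anti-HMGB1 plus TRITC secondary and Hoechst 33342. Imaged by deconvolution fluorescence microscopy. At least three independent experiments.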

[5] = biological target: T1, High mobility group protein B1 (Mus musculus); assay: Inhibition of HMGB1 nuclear translocation in LPS-stimulated mouse RAW264.7 cells assessed as inhibition of IL-6 production at 10 uM pretreated for 1 hr followed by LPS-induction by Western blot analysis
Method in brief: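 Raw264.7 cells were pretreated with 10 μM compound for 1 h, then given 100 ng/mL LPS. IL-6 released into the culture medium was detected by Western blot with ECL chemiluminescence, DMSO as control. At least three independent experiments.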

Mus musculus [6] = assay: Anti-inflammatory activity in C57BL/6(B6) mouse model of CLP-induced sepsis assessed as increase in survival rate at 10 mg/kg, ip administered daily for 9 days starting from 1 hr prior to CLP-induction; type: functional, organism-based
Method in brief: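 C57BL/6 mice from a specific pathogen-free facility underwent CLP. The cecum was ligated below the ileocecal valve 5.0 mm from the tip, punctured once with a 20-gauge needle and a little stool extruded, then the abdomen was closed. Mice received 10 mg/kg ip daily for 9 days and survival was followed against vehicle-treated mice.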

Mus musculus [7] = assay: Anti-inflammatory activity in C57BL/6(B6) mouse model of CLP-induced sepsis assessed as decrease in serum IL-6 level at 10 mg/kg, ip administered daily for 9 days starting from 1 hr prior to CLP-induction by ELISA; type: functional, organism-based
[8] = biological target: T2, High mobility group protein B1 (Homo sapiens) (UniProt P09429); assay: Inhibition of ICM-BP binding to recombinant human HMGB1 assessed as reduction in Cy5-azide incorporation pretreated for 60 mins followed by ICM-BP addition for 20 mins and subsequent UV light irradiation for 5 mins by fluorescence assay
T2 sequence (whole entry): T1 sequence (whole entry) with D189E, E202D
Method in brief: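 Purified HMGB1 (1 μg in water) was pretreated with competitor for 60 min, with DMSO held at 0.8% final. ICM-BP (5 μM) was then added for 20 min, followed by 365 nm UV for 5 min on ice. Cy5-azide was attached by click reaction, then samples were run on 12.5% SDS-PAGE and in-gel fluorescence scanned. Competitor was dosed in a graded series.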

[9] = biological target: MAP kinase p38 (Mus musculus) (UniProt P47811+O08911+Q9WUI1+Q9Z1B7); assay: Inhibition of MAPK p38 phosphorylation at Thr180/Tyr182 resdiues in LPS-stimulated mouse RAW264.7 cells at 20 uM pretreated followed by LPS-induction by Western blot analysis
Method in brief: (§1)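 Raw264.7 cells were pretreated with 20 μM compound, then stimulated with 100 ng/mL LPS, with DMSO as control. Lysates in RIPA buffer with protease and phosphatase inhibitors were normalized by BCA and run on SDS-PAGE/Western blot for phospho-p38, JNK and ERK, with GAPDH as loading control. Detection by ECL, and band intensities were quantified. At least three independent experiments.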

Mus musculus [10] = species on record: Mus musculus; assay: Inhibition of JNK phosphorylation at Thr183/Tyr185 resdiues in LPS-stimulated mouse RAW264.7 cells at 20 uM pretreated followed by LPS-induction by Western blot analysis; method in brief: as §1
Mus musculus [11] = species on record: Mus musculus; assay: Inhibition of ERK phosphorylation in LPS-stimulated mouse RAW264.7 cells at 20 uM pretreated followed by LPS-induction by Western blot analysis; method in brief: as §1
Mus musculus [12] = species on record: Mus musculus; assay: Inhibition of NF-kappaB p65 nuclear translocation in LPS-stimulated mouse RAW264.7 cells at 20 uM pretreated followed by LPS-induction by Hoechst 33342/TRITC staining based immunofluorescence microscopic method
Method in brief: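 NF-κB p65 immunofluorescence in Raw264.7 cells pretreated with 20 μM compound, then stimulated with 500 ng/mL LPS. Fixation was 4% paraformaldehyde, methanol permeabilization at −20 °C, and BSA blocking. Cells were stained with anti-p65 plus TRITC secondary and Hoechst 33342 nuclear stain, then imaged by deconvolution microscopy. At least three independent experiments.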

[13] = Equilibrium aqueous solubility of the compound by microsol method; type: physicochemical
Method in brief: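 Equilibrium aqueous solubility by the μsol method. Mean ± SD, n = 3.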

[14] = Stability in mouse liver microsomes assessed as compound remaining preincubated for 5 mins followed by NADPH addition measured after 30 mins LC/MS/MS method; type: ADME, microsome; conditions: read-out: Stability
Method in brief: (§2)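 Compounds were incubated with human or mouse liver microsomes in 100 mM potassium phosphate, pH 7.4, at 37 °C for 5 min. NADPH regenerating solution was added, and the reaction was stopped at 30 min with ice-cold acetonitrile containing imipramine internal standard. Percent remaining was measured by LC/MS/MS. Mean ± SD, n = 3.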

[15] = Stability in human liver microsomes assessed as compound remaining preincubated for 5 mins followed by NADPH addition measured after 30 mins LC/MS/MS method; type: ADME, microsome; conditions: read-out: Stability; method in brief: as §2
Mus musculus [16] = assay: Anti-inflammatory activity in C57BL/6(B6) mouse model of CLP-induced sepsis assessed as survival rate at 10 mg/kg, ip administered daily for 21 days starting from 1 hr prior to CLP-induction (reference value: 10 %); type: functional
Mus musculus [17] = assay: Anti-inflammatory activity in C57BL/6(B6) mouse model of CLP-induced sepsis assessed as decrease in serum IL-6 level at 10 mg/kg, ip administered daily for 21 days starting from 1 hr prior to CLP-induction by ELISA; type: functional, organism-based
Method in brief: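 Serum IL-6 measured by sandwich ELISA. Blood was taken from CLP-induced C57BL/6 mice 24 h after surgery. Plates coated with anti-IL-6 mAb overnight at 4 °C and blocked with 1% BSA/PBS; serum incubated overnight at 4 °C. Detection used biotinylated anti-IL-6 and streptavidin-HRP, TMB development and absorbance at 450 nm. Run in triplicate, three independent repeats.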

Row | SMILES | inhibition [1] | viability at 24 h, 10 µM [2] [%] | further results
1 | CC1(C)Oc2cc(O)ccc2C2C1CCn1c(=O)n(-c3ccccc3)c(=O)n12 (stereo not drawn) | inactive |  | 
2 | CC1(C)Oc2cc(O)ccc2C2C1=CCn1c(=O)n(-c3ccccc3)c(=O)n12 (stereo not drawn) | 87% | 105 | Activity (Mus musculus [6]): Active; Activity (Mus musculus [7]): Active; inhibition [3]: 43%; inhibition [4]: Active; inhibition [5]: Active; inhibition [8]: Dose-dependent effect; inhibition [9]: Active; inhibition (Mus musculus [10]): Active; inhibition (Mus musculus [11]): Active; inhibition (Mus musculus [12]): Active; solubility thermodynamic [13]: 23.5 µg/mL (≈ 62.3 µM); remaining at 0.5 h [14]: 0.41%; remaining at 0.5 h [15]: 0.82%; survival at 10 mg/kg (Mus musculus [16]): 45%; Activity (Mus musculus [17]): Active
3 | CC1(C)Oc2cc(O)ccc2C2C1=CCn1c(=O)n(C3CCCCC3)c(=O)n12 (stereo not drawn) | 63% | 117 | 
4 | CC(=O)N1CCC2(CC1)Oc1cc(O)ccc1C1C2=CCn2c(=O)n(-c3ccccc3)c(=O)n21 (stereo not drawn) | 36% |  | 
5 | CC1(C)Oc2cc(O)ccc2C2C1C=Cn1c(=O)n(-c3ccccc3)c(=O)n12 (stereo not drawn) | inactive |  | 
6 | COc1cc2c(cc1OC)C1C(=CCn3c(=O)n(-c4ccccc4)c(=O)n31)C(C)(C)O2 (stereo not drawn) | 44% |  | 

Continued, in another order:

Row | inhibition [1] | SMILES | viability at 24 h, 10 µM [2] [%] | further results
7 | 94% | Cc1ccc(-n2c(=O)n3n(c2=O)C2C(=CC3)C(C)(C)Oc3cc(O)ccc32)cc1 (stereo not drawn) | 130 | inhibition [3]: 45%; inhibition [4]: Active; inhibition [5]: Active
8 | 96% | COc1cccc(-n2c(=O)n3n(c2=O)C2C(=CC3)C(C)(C)Oc3cc(O)ccc32)c1 (stereo not drawn) | 118 | inhibition [3]: 38%
9 | 79% | CC1(C)Oc2cc(F)ccc2C2C1=CCn1c(=O)n(-c3ccccc3)c(=O)n12 (stereo not drawn) |  | 
10 | 70% | CC1(C)Oc2cc(O)ccc2C2C1=CCn1c(=O)n(Cc3ccccc3)c(=O)n12 (stereo not drawn) | 106 | 
11 | 83% | CC1(C)Oc2ccccc2C2C1=CCn1c(=O)n(-c3ccccc3)c(=O)n12 (stereo not drawn) |  | 
12 | 26% | COc1ccc2c(c1O)OC(C)(C)C1=CCn3c(=O)n(-c4ccccc4)c(=O)n3C12 (stereo not drawn) |  | 
13 | 48% | CC1(C)Oc2cc(O)ccc2C2C1=CCn1c(=O)n(-c3ccccc3I)c(=O)n12 (stereo not drawn) | 109 | 
